Our source for the Activity values is ChEMBL document CHEMBL3576763, “Synthesis and Biological Activities of 5-Thio-α-GalCers” (2015).

Calls of active or inactive are those of the source. The calls are words filed in the database; no cut-off is given here.

The subject of assay [1] is Mus musculus. As to the kind of experiment: Immunostimulatory activity in B6 mouse assessed as induction of IL-4 production in serum at 100 ug/kg, ip measured at 3 hrs by ELISA. It counts as functional, organism-based. The essentials:
(§1)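 Glycolipid given intraperitoneally to B6 mice at 100 μg/kg. Serum IFN-γ and IL-4 measured at several time points after injection. Two mice per group, each mouse's serum assayed individually at each time.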

For assay [2], the system named is Mus musculus. As to the kind of experiment: Immunostimulatory activity in B6 mouse assessed as induction of IFN-gamma production in serum at 100 ug/kg, ip measured at 6 to 24 hrs by ELISA. It counts as functional. In outline:
as §1
On the technique in general: An ELISA detects its analyte on a solid surface through an enzyme-linked reagent.

The subject of assay [3] is iNKT. As to the kind of experiment: Immunostimulatory activity in B6 mouse iNKT cells assessed as induction of IFN-gamma production at 1000 ng/ml incubated for 16 hrs followed by brefeldin A addition measured after 2 hrs by flow cytometric analysis (reference value: 0.6%). It counts as functional. In outline:
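Mouse splenocytes stimulated with glycolipid in vitro; IFN-γ measured in cells gated as CD3+DX5+CD1d tetramer+ NKT cells. Control cells held in complete 1640 medium only; PMA plus ionomycin used as positive control.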
For orientation: A flow cytometer gives signals particle by particle.

In assay [4] the test system is Mus musculus. As to the kind of experiment: Immunostimulatory activity in B6 mouse assessed as induction of IL-4 production in serum at 100 ug/kg, ip measured up to 12 hrs by ELISA. It is filed as functional, organism-based. In outline: as §1
For assay [5], the system named is Mus musculus. As to the kind of experiment: Immunostimulatory activity in B6 mouse assessed as induction of IL-4 production in serum at 100 ug/kg, ip measured after 12 hrs by ELISA. It is filed as functional, organism-based. In outline: as §1
Assay [6] has as its system Mus musculus. In words: Immunostimulatory activity in B6 mouse assessed as induction of IFN-gamma production in serum at 100 ug/kg, ip after 24 hrs by ELISA. It counts as functional. In outline: as §1
In assay [7] the test system is iNKT. In words: Immunostimulatory activity in B6 mouse iNKT cells assessed as induction of IFN-gamma production incubated for 16 hrs followed by brefeldin A addition measured after 2 hrs by flow cytometric analysis in presence of ionomycin (reference value: 0.6%). It counts as functional.
The subject of assay [8] is Mus musculus. In words: Immunostimulatory activity in B6 mouse assessed as induction of IFN-gamma production in serum at 100 ug/kg, ip by ELISA. It is filed as functional, organism-based. The essentials: as §1

As to `CCCCCCCCCCCCCCCCCCCCCCCCCC(=O)N[C@@H](CO[C@H]1O[C@H](CO)[C@H](O)[C@H](O)[C@H]1O)[C@H](O)[C@H](O)CCCCCCCCCCCCCC` [RGI-7000], the outcome in assay [1] was Active. The values for the Activity in assay [2] and in assay [3] were 2127 pg/mL and 4.1%, respectively.

Consider `CCCCCCCCCCCCCCCCCCCCCCCCCC(=O)N[C@@H](CO[C@H]1S[C@H](CO)[C@H](O)[C@H](O)[C@H]1O)[C@H](O)[C@H](O)CCCCCCCCCCCCCC`, for which the outcome in assay [4] was Active. Besides, the outcome in assay [5] was inactive. The Activity in assay [6] is 1722 pg/mL; in assay [3] it was 8.5%.

For the compound `CCCCCCCCCCCCCC(=O)O[C@@H]1[C@@H](C)[C@@]2(O)[C@@H](C=C(CO)C[C@]3(O)C(=O)C(C)=C[C@@H]23)[C@@H]2C(C)(C)[C@]12OC(C)=O` [PHORBOL MYRISTATE ACETATE], in assay [7], the Activity worked out at 8.5%.

On to `CCCCCCCCCCCCCC[C@@H](O)[C@@H](O)[C@H](CO[C@H]1S[C@H](CO)[C@H](O)[C@H](O)[C@H]1O)NC(=O)CCCCCCCCCCCCC`, for which the outcome in assay [4] and in assay [5] was inactive. The result in assay [8] was Active. Moreover, in assay [3], the Activity was determined as 6%.

On to `CCCCCCCCCCCCCC[C@@H](O)[C@@H](O)[C@H](CO[C@H]1S[C@H](CO)[C@H](O)[C@H](O)[C@H]1O)NC(=O)CCCCCCC`, for which the outcome in assay [5] and in assay [8] was inactive. Besides, the Activity in assay [3] is listed as 1.4%.
